From article PMC4804196 (Journal of biomolecular screening, 2012)

Tests used:
[1] = target: T1, human RXFP1 (Homo sapiens, UniProt Q9HBX9); assay: ELISA cAMP assay; format: cell-based; conditions: 96-well; for efficacy: normalized to 57.5 μM forskolin as 100%
T1 sequence (Q9HBX9 1-757): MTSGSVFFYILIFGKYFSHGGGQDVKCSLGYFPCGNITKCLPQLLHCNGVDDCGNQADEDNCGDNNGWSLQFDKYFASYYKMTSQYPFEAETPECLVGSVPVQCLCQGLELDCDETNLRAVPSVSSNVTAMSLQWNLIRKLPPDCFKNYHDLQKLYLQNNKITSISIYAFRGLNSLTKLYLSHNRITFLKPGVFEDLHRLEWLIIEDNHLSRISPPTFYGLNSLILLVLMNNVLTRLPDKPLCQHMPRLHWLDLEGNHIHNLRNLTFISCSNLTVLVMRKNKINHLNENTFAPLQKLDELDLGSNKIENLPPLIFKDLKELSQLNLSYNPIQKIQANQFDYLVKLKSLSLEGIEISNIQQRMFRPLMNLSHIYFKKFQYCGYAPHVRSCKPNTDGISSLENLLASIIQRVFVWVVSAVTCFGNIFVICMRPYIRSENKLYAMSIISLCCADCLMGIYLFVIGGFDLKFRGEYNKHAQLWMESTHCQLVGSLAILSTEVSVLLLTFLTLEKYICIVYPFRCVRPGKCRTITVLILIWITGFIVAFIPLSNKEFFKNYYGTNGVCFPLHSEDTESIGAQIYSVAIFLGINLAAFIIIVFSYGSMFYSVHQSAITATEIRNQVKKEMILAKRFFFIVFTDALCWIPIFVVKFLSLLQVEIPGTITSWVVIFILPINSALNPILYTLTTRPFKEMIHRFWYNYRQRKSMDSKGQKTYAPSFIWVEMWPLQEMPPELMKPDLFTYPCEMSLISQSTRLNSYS
How it was run: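 HEK293T cells stably expressing human RXFP1 were grown in DMEM with 10% FBS, penicillin/streptomycin and 500 μg/mL geneticin. They were seeded at 16,000 cells/well and left overnight at 37 °C, 5% CO₂. PDE inhibitor Ro 20-1724 (417 μM addition solution in PBS+) was added, then test compound in DMSO, for 30 min at 37 °C. Cells were lysed and cAMP was quantified by ELISA. EC50 came from nonlinear regression of dose-response curves.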

[2] = target: T1, human RXFP1; assay: HTRF cAMP assay in HEK293-RXFP1 cells; format: cell-based
[3] = target: human relaxin family receptor 1 (RXFP1) (human) (UniProt Q9HBX9)
[4] = target: T2, vasopressin 1b receptor (V1b) (Homo sapiens, UniProt P47901); assay: HTRF cAMP counter screen in HEK293-V1b cells; format: cell-based
T2 sequence (P47901 1-424): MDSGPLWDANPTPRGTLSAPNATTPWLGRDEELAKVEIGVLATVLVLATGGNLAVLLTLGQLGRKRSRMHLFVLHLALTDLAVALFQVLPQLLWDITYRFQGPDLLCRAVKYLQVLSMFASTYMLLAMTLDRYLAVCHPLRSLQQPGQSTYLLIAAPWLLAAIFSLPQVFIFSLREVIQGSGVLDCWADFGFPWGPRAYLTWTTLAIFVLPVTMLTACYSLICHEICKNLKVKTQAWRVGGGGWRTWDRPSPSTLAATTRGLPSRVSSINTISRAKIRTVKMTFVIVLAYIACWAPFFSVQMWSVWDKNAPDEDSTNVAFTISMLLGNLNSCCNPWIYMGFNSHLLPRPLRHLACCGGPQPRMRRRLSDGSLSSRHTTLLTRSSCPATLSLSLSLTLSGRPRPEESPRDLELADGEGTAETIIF

[5] = target: human relaxin family receptor 2 (RXFP2) (Homo sapiens, UniProt Q8WXD0); assay: HTRF cAMP selectivity assay in HEK293-RXFP2 cells; format: cell-based; conditions: HEK293-RXFP1 vs HEK293-RXFP2
Sequence of human relaxin family receptor 2 (RXFP2) (Q8WXD0 whole entry): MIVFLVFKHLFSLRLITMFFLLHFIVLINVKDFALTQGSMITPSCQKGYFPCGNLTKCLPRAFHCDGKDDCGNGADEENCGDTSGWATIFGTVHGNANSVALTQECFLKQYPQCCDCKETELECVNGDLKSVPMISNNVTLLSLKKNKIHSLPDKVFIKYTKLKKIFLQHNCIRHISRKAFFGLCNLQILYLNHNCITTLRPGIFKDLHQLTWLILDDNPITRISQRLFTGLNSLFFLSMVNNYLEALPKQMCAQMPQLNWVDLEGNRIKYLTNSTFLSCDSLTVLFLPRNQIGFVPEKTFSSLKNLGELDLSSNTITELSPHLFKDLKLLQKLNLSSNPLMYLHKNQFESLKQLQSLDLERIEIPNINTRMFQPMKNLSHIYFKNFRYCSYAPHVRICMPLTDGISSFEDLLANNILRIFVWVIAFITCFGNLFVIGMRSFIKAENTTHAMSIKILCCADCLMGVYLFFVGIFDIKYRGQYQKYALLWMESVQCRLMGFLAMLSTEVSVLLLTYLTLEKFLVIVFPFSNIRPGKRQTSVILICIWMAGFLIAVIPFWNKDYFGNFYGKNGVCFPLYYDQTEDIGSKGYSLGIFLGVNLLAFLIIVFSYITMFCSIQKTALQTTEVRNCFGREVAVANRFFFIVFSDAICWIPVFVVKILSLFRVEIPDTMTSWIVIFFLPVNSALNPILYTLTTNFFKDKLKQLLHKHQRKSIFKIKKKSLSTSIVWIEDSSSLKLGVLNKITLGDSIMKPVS

Sequence of Porcine relaxin (ligand) (P01348 25-182): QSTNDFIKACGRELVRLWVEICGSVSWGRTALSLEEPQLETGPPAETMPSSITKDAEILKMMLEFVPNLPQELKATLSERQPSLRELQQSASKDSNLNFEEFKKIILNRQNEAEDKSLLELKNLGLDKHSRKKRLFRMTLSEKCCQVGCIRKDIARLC

Q: What does the source list for `O=C(Nc1ccccc1C(=O)Nc1ccccc1C(=O)NCc1ccco1)c1ccco1` [MLS000088899]?
A: EC50 [1]: 2.9 µM; efficacy [1]: 80%

Q: What does the source list for `O=C(Nc1cccc(C(F)(F)F)c1)c1ccccc1NC(=O)C1CCCCC1` [MLS000579461]?
A: EC50 [1]: 6.2 µM; efficacy [1]: 60%

Q: Which results are given for `C=C[C@@]1(C)CC(=O)[C@]2(O)[C@@]3(C)[C@@H](O)CCC(C)(C)[C@@H]3[C@H](O)[C@H](OC(C)=O)[C@@]2(C)O1` [forskolin, reference compound]?
A: EC50 ([2]; EC50 (cAMP response), HEK293-RXFP1 cells, 384-well format): 164 nM; EC50 ([2]; EC50 (cAMP response), HEK293-RXFP1 cells, 1,536-well format): 193 nM

Q: How did the EC50 of cAMP production (HTRF cAMP assay) in HEK293-RXFP1 cells, 384-well format [3] turn out when Porcine relaxin (ligand) was run?
A: 203 pM

Q: Which results are given for relaxin?
A: activity in HEK293-V1b counter screen [4]: no activity; selectivity towards RXFP1 over RXFP2 [5]: > 30 fold; EC50 ([2]; read-out: EC50 (cAMP response), HEK293-RXFP1 cells, 384-well format): 0.203 nM; EC50 ([2]; read-out: EC50 (cAMP response), HEK293-RXFP1 cells, 1,536-well format): 0.494 nM
